In ChEMBL document CHEMBL1152630, “Synthesis and evaluation of benzo[b]thiophene derivatives as inhibitors of alkaline phosphatases” (Bioorg Med Chem, 2009):

Experiments:
[1] = target: Intestinal-type alkaline phosphatase (Bos taurus) (UniProt P19111); experiment: Inhibition of bovine intestinal alkaline phosphatase assessed as residual enzyme activity at 0.1 mM in presence of 1% DMSO at pH 10.4 at 37 degC relative to untreated control
Procedure, shortened: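 Screening in 25 mM piperazine, 25 mM glycylglycine, 5 mM MgCl2, 5 µM ZnCl2, pH 10.4, 37 °C. BIAP (0.1–0.3 µg/mL) preincubated 10 min with 0.1 mM compound (final DMSO 1% v/v), no substrate. Reaction started with 0.05 mM pNPP; read at 420 nm (ε 18.6 cm⁻¹ mM⁻¹). Activity given relative to inhibitor-free control; sample-to-sample error 5%.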

[2] = species: Sus scrofa; experiment: Inhibition of porcine kidney tissue non-specific alkaline phosphatase assessed as residual enzyme activity at 0.4 mM in presence of 4% DMSO at pH 10.4 at 37 degC relative to untreated control

Sequence of Intestinal-type alkaline phosphatase (Bos taurus) (P19111 20-506 limits assumed): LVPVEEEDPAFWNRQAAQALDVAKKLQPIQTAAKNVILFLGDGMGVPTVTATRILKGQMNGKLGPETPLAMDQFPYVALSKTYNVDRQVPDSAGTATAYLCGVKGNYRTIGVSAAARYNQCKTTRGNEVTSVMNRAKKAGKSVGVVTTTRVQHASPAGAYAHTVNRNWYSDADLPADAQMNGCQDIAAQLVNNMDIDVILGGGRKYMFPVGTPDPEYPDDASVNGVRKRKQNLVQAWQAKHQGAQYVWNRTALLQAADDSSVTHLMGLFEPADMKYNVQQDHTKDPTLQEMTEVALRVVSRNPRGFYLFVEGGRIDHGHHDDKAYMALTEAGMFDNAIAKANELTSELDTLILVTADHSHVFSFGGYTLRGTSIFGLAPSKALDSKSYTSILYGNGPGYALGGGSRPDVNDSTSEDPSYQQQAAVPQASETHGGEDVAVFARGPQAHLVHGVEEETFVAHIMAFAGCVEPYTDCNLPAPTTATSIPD

Row | SMILES | Activity [1] [%] | Activity [2] [%]
1 | [O-][s+]1cc(Oc2ccccc2)c2ccccc21 (stereo not given) | 102 | 104
2 | N#Cc1ccc(Oc2csc3ccccc23)cc1 | 87 | 85
3 | COc1ccc(Oc2c(-c3ccccc3C#N)sc3ccccc23)cc1 | 106 | 98
4 | N#Cc1ccccc1-c1sc2ccccc2c1Oc1ccccc1 | 110 | 91
5 | COc1ccc(-c2cc3ccccc3s2)c([N+](=O)[O-])c1 | 99 | 96
6 | COc1ccc(C(=O)c2csc3ccccc23)cc1 | 40 | 96
7 | O=Cc1c(-c2ccc(Cl)cc2)sc2ccccc12 | 9 | 
8 | FC(F)(F)COc1cc2ccccc2s1 | 116 | 100
9 | COc1cc(Oc2csc3ccccc23)cc(OC)c1OC | 129 | 101
10 | N#Cc1csc2ccccc12 | 92 | 92
11 | NCc1ccc(Oc2csc3ccccc23)cc1 | 105 | 83
12 | Clc1cccc(-c2cc3ccccc3s2)c1 | 95 | 96
13 | COc1ccc(C(=O)c2c(-c3ccccc3[N+](=O)[O-])sc3ccccc23)cc1 | 107 | 101
14 | O=Cc1csc2ccccc12 | 120 | 85
15 | COc1cccc(-c2sc3ccccc3c2C#N)c1 | 97 | 
16 | Clc1ccc(Oc2csc3ccccc23)cc1 | 107 | 94
17 | COc1ccc(-c2sc3ccccc3c2C(=O)c2ccccc2)c([N+](=O)[O-])c1 | 114 | 97
18 | O=[N+]([O-])c1ccccc1-c1cc2ccccc2s1 | 121 | 86
19 | COc1cc(Oc2c[s+]([O-])c3ccccc23)cc(OC)c1OC (stereo not given) | 127 | 101
20 | [O-][s+]1cc(Oc2ccc(F)cc2)c2ccccc21 (stereo not given) | 109 | 79
21 | Ic1cc2ccccc2s1 | 41 | 54
22 | COc1ccc(-c2sc3ccccc3c2OC)cc1 | 78 | 97
23 | Oc1ccccc1N1CCN(c2csc3ccccc23)CC1 | 49 | 109
24 | COc1ccc(-c2sc3ccccc3c2CN)c(OC)c1OC | 142 | 94
25 | N#Cc1ccc(Oc2c[s+]([O-])c3ccccc23)cc1 (stereo not given) | 106 | 67
26 | Cc1ccc(-c2cc3ccccc3s2)c([N+](=O)[O-])c1 | 127 | 97

Row | SMILES | Activity [1] [%] | Activity [2] [%]
27 | COc1ccc(Oc2c[s+]([O-])c3ccccc23)cc1 (stereo not given) | 107 | 100
28 | O=Cc1ccc(Oc2csc3ccccc23)cc1 | 9 | 
29 | COc1cc(-c2sc3ccccc3c2C#N)cc(OC)c1OC | 88 | 91
30 | COc1cccc(C(=O)c2c(-c3ccccc3[N+](=O)[O-])sc3ccccc23)c1 | 98 | 96
31 | N#Cc1ccccc1-c1sc2ccccc2c1Oc1ccc(F)cc1 | 66 | 85
32 | COc1ccc(-c2sc3ccccc3c2N2CCCCC2)cc1 | 106 | 91
33 | O=[N+]([O-])c1ccccc1-c1sc2ccccc2c1-c1ccccc1[N+](=O)[O-] | 108 | 88
34 | COc1ccc(Oc2csc3ccccc23)cc1 | 96 | 82
35 | COc1ccc(C(=O)c2c(-c3ccc(OC)cc3)sc3ccccc23)cc1 | 70 | 108
36 | c1ccc2c(N3CCOCC3)csc2c1 | 108 | 99
37 | COc1ccc(-c2csc3ccccc23)cc1 | 100 | 
38 | CN1CCN(c2c[s+]([O-])c3ccccc23)CC1 (stereo not given) | 102 | 95
39 | [O-][s+]1cc(N2CCOCC2)c2ccccc21 (stereo not given) | 97 | 111
40 | COc1ccccc1C(=O)c1c(-c2ccccc2[N+](=O)[O-])sc2ccccc12 | 92 | 98
41 | [O-][s+]1cc(N2CCCCC2)c2ccccc21 (stereo not given) | 110 | 101
42 | N#Cc1sc2ccccc2c1-c1ccc(C(F)(F)F)cc1 | 115 | 
43 | COC(=O)/C(=C\c1c(-c2ccc(C#N)cc2)sc2ccccc12)NCc1ccccc1 | 108 | 
44 | Fc1ccc(Oc2csc3ccccc23)cc1 | 104 | 78
45 | COc1ccc(C(=O)c2c(-c3ccc(OC)cc3[N+](=O)[O-])sc3ccccc23)cc1 | 95 | 100
46 | N#Cc1ccccc1-c1sc2ccccc2c1N1CCOCC1 | 107 | 93
47 | O=Cc1c(-c2ccccc2[N+](=O)[O-])sc2ccccc12 | 116 | 78
48 | COc1ccc(-c2sc3ccccc3c2C#N)cc1 | 94 | 
49 | N#Cc1c(-c2ccc(Cl)cc2)sc2ccccc12 | 69 | 
50 | N#Cc1sc2ccccc2c1-c1cccnc1 | 120 | 
51 | COC(=O)C(Cc1c(-c2ccc(C(F)(F)F)cc2)sc2ccccc12)NCc1ccccc1 (stereo not given) | 63 | 

More lines, now with the values ahead:

Row | Activity [1] [%] | Activity [2] [%] | SMILES
52 | 94 | 90 | FC(F)c1c(-c2ccccc2)sc2ccccc12
53 | 148 | 76 | NCc1c(-c2ccccc2)sc2ccccc12
54 | 93 | 70 | Nc1ccccc1-c1cc2ccccc2s1
55 | 62 | 95 | O=Cc1c(-c2cccc(Cl)c2)sc2ccccc12
56 | 18 | 99 | N#Cc1c(-c2ccc3ccccc3c2)sc2ccccc12
57 | 119 | 93 | O=Cc1c(-c2cccnc2)sc2ccccc12
58 | 73 | 96 | COc1c(-c2ccccc2C)sc2ccccc12
59 | 41 | 77 | O=Cc1c(-c2ccccc2)sc2ccccc12
60 | 80 | 87 | COc1c(-c2ccccc2)sc2ccccc12
61 | 102 |  | COc1c(-c2ccc3ccccc3c2)sc2ccccc12
62 | 90 |  | N#Cc1ccccc1-c1sc2ccccc2c1C#N
63 | 43 | 80 | O=C(c1ccccc1)c1csc2ccccc12
64 | 122 | 84 | FC(F)(F)Cc1c(-c2cccnc2)sc2ccccc12
65 | 104 | 91 | c1ccc(Oc2c(-c3ccccc3)sc3ccccc23)cc1
66 | 105 | 94 | COc1ccc(-c2sc3ccccc3c2Oc2ccccc2)cc1
67 | 63 | 97 | O=Cc1c(-c2ccccc2Cl)sc2ccccc12
68 | 57 | 79 | COc1c(-c2ccccc2C#N)sc2ccccc12
69 | 106 |  | N#Cc1c(-c2cccnc2)sc2ccccc12
70 | 64 | 86 | COc1c(-c2cnc3ccccc3c2)sc2ccccc12
71 | 134 | 84 | CN(C)c1cccc(-c2sc3ccccc3c2CN)c1
72 | 115 |  | N#Cc1c(-c2cccc(Cl)c2)sc2ccccc12
73 | 94 |  | N#Cc1c(-c2ccccn2)sc2ccccc12
74 | 110 |  | O=Cc1c(-c2cnc3ccccc3c2)sc2ccccc12
75 | 95 |  | N#Cc1c(-c2cnc3ccccc3c2)sc2ccccc12
76 | 115 |  | COC(=O)C(Cc1c(-c2ccc(C#N)cc2)sc2ccccc12)NCc1ccccc1 (stereo not given)
77 | 76 |  | N#Cc1c(-c2ccccc2)sc2ccccc12
